CHRM4 antagonist = human M4 muscarinic receptor antagonists, primary screen, CHO cells, Fluo-8 calcium fluorescence | Muscarinic acetylcholine receptor M4 (Homo sapiens), P08173 | CHO-hM4 cells, ACh EC80 | inhibition, % at 3 µM | 360,000 compounds, 0.73% hits;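 active = inhibition above its plate's cutoff, the mean inhibition of sample wells plus 3 SD, cut at about 27% in these data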;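 note: 0% = acetylcholine EC80 with DMSO and 100% = DMSO without agonist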
CHRM5 antagonist = human M5 muscarinic receptor antagonists, primary screen, CHO cells, Fluo-8 calcium fluorescence; 360,000 compounds, 0.59% hits; inhibition, % at 3 µM; CHO-hM5 cells, ACh EC80; AID 624040, 2012; Muscarinic acetylcholine receptor M5 (Homo sapiens), P08912;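 active = inhibition above a per-plate cutoff, the mean of that plate's test compounds plus 3 SD, cut at about 27% in these data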;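 note: 0% = acetylcholine EC80 with DMSO and 100% = DMSO without agonist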
Target sequence (P08912 whole entry, looked up): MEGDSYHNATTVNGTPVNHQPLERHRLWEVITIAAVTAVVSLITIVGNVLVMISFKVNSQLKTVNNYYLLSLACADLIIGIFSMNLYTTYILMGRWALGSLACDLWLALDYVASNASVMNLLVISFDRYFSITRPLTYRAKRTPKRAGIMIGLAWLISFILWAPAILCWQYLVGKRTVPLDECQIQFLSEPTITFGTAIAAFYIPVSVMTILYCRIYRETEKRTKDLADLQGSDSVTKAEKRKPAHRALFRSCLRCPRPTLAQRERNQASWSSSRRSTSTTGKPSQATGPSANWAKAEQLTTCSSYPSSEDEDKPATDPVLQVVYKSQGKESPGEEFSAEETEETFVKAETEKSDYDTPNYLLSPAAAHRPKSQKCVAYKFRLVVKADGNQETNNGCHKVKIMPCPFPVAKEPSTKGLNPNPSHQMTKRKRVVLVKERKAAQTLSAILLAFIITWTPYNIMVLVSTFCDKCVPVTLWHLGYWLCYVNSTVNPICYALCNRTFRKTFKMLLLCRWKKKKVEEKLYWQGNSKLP
M4 PAM = human M4 muscarinic receptor positive allosteric modulators, primary screen, CHO-K1 cells, Fluo-8 calcium fluorescence; 360,000 compounds, 0.4% hits; activation, % at 3 µM; CHO-K1 hM4/Gqi5, ACh EC20; 0% = ACh EC20, 100% = maximal ACh; Muscarinic acetylcholine receptor M4 (Homo sapiens), P08173;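 active = activation above its plate's cutoff, the mean activation of sample wells plus 3 SD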
M5 ag = human M5 muscarinic receptor agonists, primary screen, CHO-K1 cells, Fluo-8 calcium fluorescence; activation, % at 3 µM; 360,000 compounds, 0.19% hits; CHO-K1 hM5 cells; 0% DMSO wells, 100% maximal acetylcholine response; Muscarinic acetylcholine receptor M5 (Homo sapiens), P08912;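 active = activation above the run's mean over test compounds plus 3 SD, cut at about 23% in these data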;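 note: signal is peak over basal fluorescence ratio across the kinetic read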
CHRM5 PAM = human M5 muscarinic receptor positive allosteric modulators, primary screen, CHO-K1 cells, Fluo-8 calcium fluorescence; AID 624038, 2012; CHO-K1 hM5, ACh EC20 PAM; 0% = ACh EC20, 100% = ACh EC100; 360,000 compounds, 0.3% hits; activation, % at 3 µM; Muscarinic acetylcholine receptor M5 (Homo sapiens), P08912;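 active = activation above the run cutoff, the mean activation of all test compounds plus 3 SD, cut at about 18% in these data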
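Assay system – human M5 receptor in CHO-K1 cells · Read-out – % activation, ACh-normalized · Technique – Fluo-8 calcium fluorescence · Dosing – single-point, 3 µM nominal · Incubation – Fluo-8 loading 80 min at 37 °C plus 30 min room temperature · Repeats – singlicate, one well per test compound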
M4 ag = human M4 muscarinic receptor agonists, primary screen, CHO-K1 cells, Fluo-8 calcium fluorescence | activation, % at 3 µM | Muscarinic acetylcholine receptor M4 (Homo sapiens), P08173 | CHO-K1 hM4/Gqi5; vehicle 0%, full acetylcholine response 100% | AID 624127, 2012 | 360,000 compounds, 0.14% hits;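 active = activation above the run mean over all test wells plus 3 SD, cut at about 32% in these data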;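 note: peak over basal fluorescence ratio per well then scaled between controls; 0% = DMSO wells and 100% = acetylcholine at EC100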
Starred values were filed as active, the others as inactive. Shown are actives, neighbours in structure and some others; about 1.9% of the full set was active somewhere.

SMILES | CHRM4 antagonist | CHRM5 antagonist | M4 PAM | M5 ag | CHRM5 PAM | M4 ag
O=C(CN1CCCC1)N1c2ccccc2C=Cc2ccccc21 | 51.0* | 49.5* | -21.8 | -13.7 | -33.5 | 0.9
CC1(C(=O)Nc2ccccc2)CCN1C(=O)Cc1ccc(-c2ccccc2)cc1 (stereo not given) | -2.9 | 13.9 | -5.0 | 4.9 | -10.4 | 9.6
CC(=O)CC1N(S(=O)(=O)c2ccc(C)cc2)c2ccccc2N1S(=O)(=O)c1ccc(C)cc1 | -19.8 | -8.4 | 10.1 | -3.3 | -3.6 | 0.3
Clc1cccc(-c2ccc(-c3nc4ccccn4c3NCc3ccccc3)cc2)c1 | 29.4* | 13.7 | -8.9 | 0.2 | -16.7 | 5.9
Brc1ccc(CN2CCN(c3ccccn3)CC2)s1 | -8.4 | -4.8 | 28.8* | -1.1 | 2.9 | -1.9
CCOc1ccc(NC(=O)NNC(=O)COc2ccc3ccccc3c2)cc1 | -5.0 | 22.3 | 0.5 | 2.3 | 34.2* | 1.0
COc1cccc(NC(=O)c2cc(Cl)nnc2Cl)c1 | -6.6 | -0.2 | 23.9* | -5.0 | 8.2 | 4.5
O=c1ccc2c(ccc3ncccc32)o1 | -2.7 | 2.9 | -1.0 | 11.9 | -5.4 | 1.2
O=C(c1c(F)cccc1F)N1CCCC(c2nc(-c3ccc(Cl)cc3)no2)C1 (stereo not given) | -4.2 | 28.3* | -10.0 | -4.4 | -25.2 | 10.2
COc1ccc(CNCCc2ccc(Cl)cc2)cc1OCc1ccccc1 | 12.5 | 17.3 | -10.8 | 12.0 | -16.8 | 20.1
O=[N+]([O-])c1c(Nc2cccc(O)c2)cc(Cl)c2nonc12 | 60.0* | 15.2 | -2.2 | -5.2 | 1.7 | -1.9
CC1=C(C(=O)N(C(C)C)C(C)C)CC(CC(=O)NCCCCc2ccccc2)C(=O)N1Cc1ccc(C(C)(C)C)cc1 (stereo not given) | -1.3 | 2.4 | -8.8 | -0.4 | -3.7 | -0.4
CCOCc1nc(N)nc(N)c1-c1cccc(Cl)c1 | -2.6 | -0.4 | -0.4 | -0.6 | -2.9 | 0.9
COC(=O)/C(=C\C(=O)c1ccccc1)Nc1ccc(OC)cc1 | -1.0 | 30.1* | 0.5 | 3.3 | 26.7* | 0.9
CCO[C@@H]1OC(C(=O)NCc2ccccc2)=C[C@H](c2csc3ccccc23)[C@H]1CCCO | 26.5* | 11.7 | -13.6 | -4.4 | -32.3 | 41.5*
CC(=O)OCc1c(C(F)(F)F)nn(C)c1Oc1ccccc1 | -12.6 | 6.6 | 15.0 | -1.3 | 18.7* | 22.1
CCCCOc1ccc(C(=O)O)cc1 | 8.5 | 3.0 | 8.2 | -2.0 | -5.0 | 0.6
COc1ccccc1CN1CC(C(=O)NCCCCc2ccccn2)CCC1=O (stereo not given) | -3.3 | 0.7 | 3.7 | -0.5 | -2.5 | -0.1
Cc1ccc([C@@]2(OC(=O)c3ccccc3)C(=O)N(C(=O)OC(C)(C)C)c3ccccc32)cc1 | -15.0 | 5.2 | 6.3 | 0.6 | -2.2 | 0.4
CC(C)[C@H](NC(=O)c1ccccc1F)C(=O)NCc1ccc(S(N)(=O)=O)cc1 | -25.8 | 1.8 | 15.4* | -2.9 | 10.4 | 3.6
O=C(CSc1nnc(Cn2nnc3ccccc32)o1)N(Cc1ccc(F)cc1)c1ccccc1 | 21.0 | 36.5* | -19.7 | 1.3 | -15.0 | 9.5
O=C(CN1C(=O)c2ccccc2C1=O)Nc1cccc(S(=O)(=O)Nc2ccccc2Cl)c1 | -2.0 | -1.7 | 25.2* | 2.4 | 1.9 | 3.6
